Assay results of several laboratories.
Compare with care: the assays were run in different laboratories.
HDAC5: Histone deacetylase 5 (HDAC5, Homo sapiens, UniProt Q9UQL6)
DRD3: D(3) dopamine receptor (DRD3, Homo sapiens, UniProt P35462)
SLC6A3: Sodium-dependent dopamine transporter (SLC6A3, Homo sapiens, UniProt Q01959)

SMILES | target | test | setting | IC50
COc1ccc(N(Cc2csc(-c3ccc(C)cc3)n2)C(=O)CCCCCC(=O)NO)cc1 | HDAC5 | enzyme activity, inhibitor | – | > 10 µM
CSc1ccc(NS(=O)(=O)c2c(C)[nH]c(C)c2C(=O)N2CCC(F)(F)C2)cc1Cl | DRD3 | G protein activation, antagonist, BRET | – | 6 µM
CN(C)C(=O)c1cc2cnc(Nc3ccc(-c4ccc5c(=O)cc(N6CCOCC6)oc5c4)cc3)nc2n1C1CCCC1 | DNA-dependent protein kinase catalytic subunit (PRKDC, Homo sapiens, UniProt P78527) | enzyme activity, inhibitor | – | 0.192 µM
O=C(Nc1ccc2[nH]c(=O)oc2c1)C(=O)N1CCC(Cc2ccc(F)cc2)CC1 | Glutamate NMDA receptor; GRIN1/GRIN2B (GRIN1/GRIN2B, Homo sapiens, UniProt Q05586+Q13224) | ion current, two-electrode voltage clamp | oocytes | 0.029 µM
O[C@@H]1[C@H](O)[C@@H]2C[C@@H]2[C@H]1n1cnc2c(NCCC3CC3)ncnc21 | SLC6A3 | transporter uptake, inhibitor, radiometric | – | 9.3 µM
O=C(NO)c1ccc(Cn2cnc3c(Nc4ccc(Cl)cc4)ncnc32)cc1 | HDAC5 | enzyme activity, inhibitor | – | 0.473 µM
COc1c(Cl)cccc1Nc1c(-c2ccncc2OC[C@@H]2COCCO2)[nH]c2c1C(=O)NCC2 | Discoidin domain-containing receptor 2 (DDR2, Homo sapiens, UniProt Q16832) | cell-free assay, TR-FRET | – | 0.0533 µM
CCc1ccc(NS(=O)(=O)c2c(C)[nH]c(C)c2C(=O)N2CCC(F)(F)C2)cc1Cl | DRD3 | G protein activation, antagonist, BRET | – | 1.6 µM
Nc1cnccc1Nc1ccc(Cl)c(Cl)c1 | DNA repair nuclease/redox regulator APEX1 (APEX1, Homo sapiens, UniProt P27695) | enzyme activity, inhibitor | – | > 100 µM
NS(=O)(=O)c1ccc(Nc2nc(-c3cc4cc(Br)ccc4oc3=O)cs2)c(Br)c1 | Carbonic anhydrase 12 (CA12, Homo sapiens, UniProt O43570) | enzyme activity, inhibitor, absorbance | – | 6.18 µM
Cc1[nH]c(C)c(S(=O)(=O)Nc2ccc(Cl)c(C(F)(F)F)c2)c1C(=O)N1CCC(F)(F)C1 | DRD3 | G protein activation, antagonist, BRET | – | 15 µM
CNc1nc(C#Cc2ccc(Cl)s2)nc2c1ncn2[C@H]1[C@H](O)[C@H](O)[C@]2(C(=O)OC)C[C@H]12 | SLC6A3 | transporter uptake, inhibitor, radiometric | – | 0.38 µM
Cc1[nH]c(C)c(S(=O)(=O)Nc2ccc(C(F)(F)F)c3ncccc23)c1C(=O)N1CCC(F)(F)C1 | DRD3 | G protein activation, antagonist, BRET | – | 15 µM
CCCN(CCC)S(=O)(=O)c1ccc(C(=O)O)cc1 | Taste receptor type 2 member 16 (TAS2R16, Homo sapiens, UniProt Q9NYV7) | inositol phosphate, antagonist, TR-FRET | – | 770 µM
Cc1[nH]c(C)c(S(=O)(=O)Nc2cc(Cl)cc(Cl)c2Cl)c1C(=O)N1CCC(F)(F)C1 | DRD3 | β-arrestin recruitment, antagonist | – | 12 µM
COc1ccc(N(Cc2csc(-c3ccccc3)n2)C(=O)CCCCCC(=O)NO)cc1 | HDAC5 | enzyme activity, inhibitor | – | > 10 µM
